The values below come from ChEMBL document CHEMBL2046385, “Palau'amine and related oroidin alkaloids dibromophakellin and dibromophakellstatin inhibit the human 20S proteasome” (J Nat Prod, 2012).

Assay [1] relates to HeLa. Description: Inhibition of 20S proteasome in TNFalpha-stimulated human HeLa cells assessed as accumulation of ubiquitinylated cellular proteins at 1 uM after 2 hrs using DAPI staining by DIC image analysis. In kind it is cell-based. The essentials: (§1)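 HeLa cells grown on glass coverslips in MEM with 10% FBS and penicillin/streptomycin. Treated 2 h with 1.0 μM compound or 0.1% DMSO vehicle, TNFα 20 ng/mL stimulation for 2 h. Fixed in 4% paraformaldehyde, permeabilized with 0.5% Triton, blocked in 5% BSA/0.05% Tween-20. […] anti-ubiquitin (P4D1) 1:250 overnight at 4 °C, then Alexa546 secondary; DAPI nuclear stain. DIC and confocal imaging, with quantification of ubiquitin fluorescence intensity.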

Assay [2] has as its system HeLa. Description: Inhibition of 26S proteasome-mediated IkappaBalpha proteasomal degradation in TNFalpha-stimulated human HeLa cells at 1 uM treated 30 mins before TNFalpha challenge measured after 30 mins using DAPI staining by confocal microscopy analysis. In kind it is cell-based. An outline of the steps:
(§2)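 HeLa cells on coverslips in MEM with 10% FBS were pretreated 30 min with 1 μM compound or 0.1% DMSO vehicle, then given 20 ng/mL TNFα for 30 min or left unstimulated. Fixed in paraformaldehyde, permeabilized with Triton, blocked in BSA/Tween. Mouse anti-IκBα (L35A5) 1:250 overnight at 4 °C, then Alexa-labelled secondary; DAPI counterstain. Confocal imaging with quantified IκBα fluorescence intensity; p-value versus vehicle/TNFα.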

The species named for assay [3] is Homo sapiens. The experiment in a line: Irreversible inhibition of chymotryptic-like of purified human 20S proteasome assessed as Suc-LLVY-AMC substrate at 0.5 to 1 uM. The essentials: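 Suc-LLVY-AMC 50 μM (Km). AMC fluorescence λex 380/λem 440. Vmax taken from linear portions and plotted against [E]. An irreversible inhibitor intersects the horizontal axis rather than passing through the origin.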

The species entered for assay [4] is Homo sapiens. Description: Reversible inhibition of purified human 20S proteasome at pH >7.5. The essentials:
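Compound preincubated in assay buffer (50 mM Tris-HCl, 0.03% SDS) at pH 7.5 or 8.0 for varying times before enzyme addition. Residual inhibition of 1 nM purified human 20S proteasome then read by fluorogenic AMC release at 37 °C over 30 min.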

In assay [5] the test system is HeLa. Description: Inhibition of 20S proteasome in TNFalpha-stimulated human HeLa cells assessed as accumulation of ubiquitinylated cellular proteins at 1 uM after 2 hrs using DAPI staining by fluorescence confocal microscopic analysis. The class given is cell-based. An outline of the steps:
as §1

Assay [6] is filed under the species Homo sapiens. The experiment in a line: Irreversible inhibition of chymotryptic-like of purified human 20S proteasome assessed as Suc-LLVY-AMC substrate at 10 to 50 uM measured after drug washout.
Assay [7] deals with HeLa. The experiment in a line: Inhibition of 26S proteasome-mediated IkappaBalpha proteasomal degradation in human HeLa cells at 1 uM after 30 mins using DAPI staining by confocal microscopy analysis. In kind it is cell-based. The essentials:
as §2

Assay [8] in a line: Inhibition of chymotryptic-like of purified human 20S immunoproteasome.
Assay [9] in a line: Inhibition of caspase-like of purified human 20S proteasome using Z-LLE-AMC as substrate after 30 mins by fluorescence assay. The essentials: (§3)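 Purified human 20S core at 1 nM in 50 mM Tris-HCl pH 7.5 with 0.03% SDS, 37 °C. Fluorogenic substrate was used at its Km. Released AMC was read at ex 380/em 460 nm every minute for 30 min. The maximal (linear) rate was used to derive IC50. Each value is the mean of three or more independent experiments.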

Assay [10] in a line: Inhibition of tryptic-like of purified human 20S proteasome using Boc-LRR-AMC as substrate after 30 mins by fluorescence assay. The essentials: as §3
The nature of assay [11]: Inhibition of chymotryptic-like of purified human 20S proteasome using Suc-LLVY-AMC as substrate after 30 mins by fluorescence assay. The essentials: as §3
The species named for assay [12] is Homo sapiens. Description: Irreversible inhibition of chymotryptic-like of purified human 20S proteasome assessed as Suc-LLVY-AMC substrate at 1 uM measured after drug washout. The essentials: (§4)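 Washout assay. Human 20S proteasome (1 nM) was exposed to vehicle or inhibitor (1 or 10 μM), then assayed for CT-L activity with Suc-LLVY-AMC as in the main assay. The mixture was washed through a 10K centrifugal filter with 500 volumes of reaction buffer. Retentate CT-L activity was compared with the prewash activity.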

The species entered for assay [13] is Homo sapiens. The experiment in a line: Reversible inhibition of chymotryptic-like of purified human 20S proteasome assessed as Suc-LLVY-AMC substrate at 1 uM measured after drug washout. An outline of the steps: as §4

Structures are written as SMILES. pIC50: −log10 of the molar value. The source made the active and inactive calls. No cut-off for these calls is given here. Peptide text beside a SMILES is read from it. * marks the point of attachment. Cbz = O=C(OCc1ccccc1)*

What is called pIC50 is the negative decadic logarithm of the IC50, by convention in mol/L.

For `NC[C@@H]1[C@H]2CN3C(=O)c4cccn4[C@@H]4NC(N)=N[C@@]43[C@@H]2[C@]2(N=C(N)N[C@H]2O)[C@H]1Cl` [listing 1 of 2 here], the inhibition entry in the assay on HeLa [1], in the assay with HeLa [2], in the assay listed under Homo sapiens [3], in the assay filed under Homo sapiens [4], with HeLa [5] and in the assay listed under Homo sapiens [6] was “Active” throughout. The inhibition result with HeLa [7] is “Active”.
Take `NC[C@@H]1[C@H]2CN3C(=O)c4cccn4[C@@H]4NC(N)=N[C@@]43[C@@H]2[C@]2(N=C(N)N[C@H]2O)[C@H]1Cl` (racemic): the pIC50 in assay [8] was 5.40; in [9] it was 5.52; in assay [10], under 4.00; in assay [11], 5.26.
In the same order, the values of `O=C1N[C@H]2n3c(cc(Br)c3Br)C(=O)N3CCC[C@]23N1` (racemic) [DIBROMOPHAKELLSTATIN] are 5.21, 4.79, under 4.00 and 4.92.
On to `CC[C@H](C)[C@H](NC(=O)[C@H]([C@@H](C)CC)N(C)C(C)=O)C(=O)N[C@H](C(=O)N[C@@H](CC(C)C)C(=O)[C@@]1(C)CO1)[C@@H](C)O`, for which the inhibition result in the assay filed under Homo sapiens [12] is “Active”.
In the case of `O=c1c2cc(Br)c(Br)n2cc2n1CCC2`, the pIC50 in assay [8], in assay [9], in assay [10] and in assay [11] was under 4.00 in each case.
As for `CC(C)C[C@@H](C=O)NC(=O)[C@H](CC(C)C)NC(=O)[C@H](CC(C)C)NC(=O)OCc1ccccc1` (Cbz-Leu-Leu-Leu-aldehyde), in the assay listed under Homo sapiens [13], the inhibition entry is “Active”.
`NC[C@@H]1[C@H]2CN3C(=O)c4cccn4[C@@H]4NC(N)=N[C@@]43[C@@H]2[C@]2(N=C(N)N[C@H]2O)[C@H]1Cl` [listing 2 of 2 here]: the values for the pIC50 in assay [8], in assay [9] and in assay [11] were 5.64, 5.80 and 5.60, respectively.
Consider `NC1=N[C@]23CCCN2C(=O)c2cc(Br)c(Br)n2[C@@H]3N1` (racemic) [DIBROMOPHAKELLIN], for which the pIC50 in [8] was 4.73; in assay [9], 4.57; in assay [10], under 4.00; in [11], 4.60.
